Experimental data reported in ChEMBL document CHEMBL1137089, “Identification of putative agouti-related protein(87-132)-melanocortin-4 receptor interactions by homology molecular modeling and validation using chimeric peptide ligands” (J Med Chem, 2004).
pEC50, pIC50: −log10 of the molar value. *1 amine or outer side, *2 acyl side, *3 side chain or, on linkers, in order; H or OH if unused. Where a SMILES comes first, the peptide text is derived from it. Bridges are numbered along the chain shown (N, C = ends). [ ]: non-standard residue; d: D form. The star is where a group is joined. X4 = O=C(C(=O)[*:2])[C@H](Cc1ccccc1)N[*:1]; X3 = NN[C@@H](Cc1ccc(O)cc1)C(=O)*; Dap = NC[C@H](N)C(=O)O

Columns and labels:
Melanocortin receptor 4 [1] = target: T1, Melanocortin receptor 4 (Mus musculus, UniProt P56450); test: Inhibitory concentration towards melanocortin MC4 receptor by displacing radioligand [125I]NDP-MSH
In short: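 Whole HEK-293 cells stably expressing the mouse MC4 receptor, plated at 0.3 × 10⁶ cells/well the day before. Cells washed, lysed in NaOH/Triton X-100, and counted by γ-counter. IC50 by nonlinear least-squares fit; duplicate wells, at least two independent experiments, mean ± SD.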

Melanocortin receptor 4 [2] = target: T1, Melanocortin receptor 4; test: Inhibitory concentration towards melanocortin MC4 receptor by displacing radioligand [125I]-hAGRP(87-132)
Melanocortin receptor 3 = Melanocortin receptor 3 (Mus musculus, UniProt P33033); test: Effective concentration against mouse Melanocortin 3 receptor; assay type: functional; conditions: for Kb: read-out: pA2 (converted)
In short: (§1)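 HEK-293 cells stably expressing the mouse melanocortin receptor (G418 selection), transiently transfected with CRE/β-galactosidase reporter. EC50 by nonlinear least-squares fit; SEM from at least three independent experiments.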

[3] = target: Melanocyte-stimulating hormone receptor (Mus musculus, UniProt Q01727); test: Effective concentration against mouse Melanocortin 1 receptor; assay type: functional; in short: as §1
Melanocortin receptor 4 [4] = target: T1, Melanocortin receptor 4; test: Effective concentration against mouse melanocortin MC4 receptor; assay type: functional; in short: as §1
Melanocortin receptor 5 = Melanocortin receptor 5 (Mus musculus, UniProt P41149); test: Effective concentration against mouse Melanocortin 5 receptor; assay type: functional; in short: as §1
Melanocortin receptor 5, sequence (P41149 whole entry): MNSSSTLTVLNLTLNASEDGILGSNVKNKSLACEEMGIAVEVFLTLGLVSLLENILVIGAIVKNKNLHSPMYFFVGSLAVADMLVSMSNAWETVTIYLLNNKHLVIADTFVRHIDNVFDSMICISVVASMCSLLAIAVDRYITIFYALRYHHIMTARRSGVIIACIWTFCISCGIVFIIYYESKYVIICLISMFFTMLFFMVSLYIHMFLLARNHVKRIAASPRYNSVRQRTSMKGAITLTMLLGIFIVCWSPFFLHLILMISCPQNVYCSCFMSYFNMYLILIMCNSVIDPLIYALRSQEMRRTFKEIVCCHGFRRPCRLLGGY

Melanocyte-stimulating hormone receptor, sequence (Q01727 whole entry): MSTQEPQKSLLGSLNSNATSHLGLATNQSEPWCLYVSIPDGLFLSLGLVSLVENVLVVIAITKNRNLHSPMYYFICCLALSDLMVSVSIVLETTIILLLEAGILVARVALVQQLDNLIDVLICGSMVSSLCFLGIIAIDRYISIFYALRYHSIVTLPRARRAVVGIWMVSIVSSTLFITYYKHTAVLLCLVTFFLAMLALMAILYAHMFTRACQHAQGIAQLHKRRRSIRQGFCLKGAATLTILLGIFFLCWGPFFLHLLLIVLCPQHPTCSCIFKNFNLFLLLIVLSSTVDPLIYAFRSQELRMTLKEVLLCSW
Melanocortin receptor 3, sequence (P33033 whole entry): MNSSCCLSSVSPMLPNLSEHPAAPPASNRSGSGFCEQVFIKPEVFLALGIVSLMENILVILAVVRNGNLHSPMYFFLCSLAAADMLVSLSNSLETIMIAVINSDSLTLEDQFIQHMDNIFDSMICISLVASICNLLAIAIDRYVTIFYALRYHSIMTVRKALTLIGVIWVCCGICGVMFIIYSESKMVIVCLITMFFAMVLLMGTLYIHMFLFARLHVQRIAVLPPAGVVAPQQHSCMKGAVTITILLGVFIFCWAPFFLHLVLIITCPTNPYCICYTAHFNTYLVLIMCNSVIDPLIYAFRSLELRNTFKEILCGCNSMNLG
T1 sequence (P56450 whole entry): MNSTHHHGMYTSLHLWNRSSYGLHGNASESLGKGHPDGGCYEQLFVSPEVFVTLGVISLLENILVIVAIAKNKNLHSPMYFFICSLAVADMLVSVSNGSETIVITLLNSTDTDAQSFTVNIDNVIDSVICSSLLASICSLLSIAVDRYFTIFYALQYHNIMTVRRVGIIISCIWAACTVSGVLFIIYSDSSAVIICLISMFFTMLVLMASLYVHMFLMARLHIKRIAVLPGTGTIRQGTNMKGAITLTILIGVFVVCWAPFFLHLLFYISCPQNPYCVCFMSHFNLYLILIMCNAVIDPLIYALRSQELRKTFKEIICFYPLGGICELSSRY

Compound | pIC50 (Melanocortin receptor 4 [1]) | pIC50 (Melanocortin receptor 4 [2]) | Kb (Melanocortin receptor 3) | pEC50 [3] | pEC50 (Melanocortin receptor 4 [4]) | pEC50 (Melanocortin receptor 5) | pEC50 (Melanocortin receptor 3)
C[C@@H]1NC(=O)[C@H](CC(N)=O)NC(=O)[C@H](Cc2ccccc2)NC(=O)[C@H](Cc2ccccc2)NC(=O)[C@H](CCCNC(=N)N)NC(=O)[C@@H](NC(=O)[C@@H](N)Cc2ccc(O)cc2)CC(=O)NC[C@@H](C(=O)N[C@@H](Cc2ccc(O)cc2)C(N)=O)NC(=O)[C@H](Cc2ccccc2)NC1=O | 5.32 | 5.49 |  |  |  |  | 
C[C@@H]1NC(=O)[C@@H](CC(N)=O)NC(=O)[C@H](Cc2ccccc2)NC(=O)[C@@H](Cc2ccccc2)NC(=O)[C@H](CCCN=C(N)N)NC(=O)[C@@H](NC(=O)[C@@H](N)Cc2ccc(O)cc2)CC(=O)NC[C@@H](C(=O)N[C@@H](Cc2ccc(O)cc2)C(=O)O)NC(=O)[C@@H](Cc2ccccc2)NC1=O |  |  | 2 µM |  |  |  | 
CSCC[C@@H]1NC(=O)[C@H](C)NC(=O)[C@H]([C@@H](C)O)NC(=O)CNC(=O)[C@H](CC(C)C)NC(=O)[C@H](CCCCN)NC(=O)[C@H](CCCN=C(N)N)NC(=O)[C@@H]2CSSSSC[C@@H]3NC(=O)[C@@H]4CCCN4C(=O)[C@H](C(C)C)NC(=O)[C@H](CCC(N)=O)NC(=O)[C@H](CCC(N)=O)NC(=O)CNC(=O)[C@H](CC(C)C)NC(=O)[C@@H]4CSSSSC[C@H](NC(=O)[C@H]([C@@H](C)O)NC(=O)[C@H](C)NC(=O)[C@H](CSSSSC[C@@H](C(=O)N[C@@H](CO)C(=O)N[C@@H](CCCN=C(N)N)C(=O)N[C@H](C(=O)O)[C@@H](C)O)NC(=O)[C@@H]5CCCN5C(=O)[C@H](CC(N)=O)NC1=O)NC(=O)[C@@H]1CCCN1C(=O)[C@H](CC(=O)O)NC(=O)[C@H](CSSSSC[C@H](N)C(=O)N[C@@H](C(C)C)C(=O)N[C@@H](CCCN=C(N)N)C(=O)N[C@@H](CC(C)C)C(=O)N[C@@H](Cc1c[nH]cn1)C(=O)N[C@@H](CCC(=O)O)C(=O)N[C@@H](CO)C(=O)N4)NC3=O)C(=O)N[C@@H](Cc1ccc(O)cc1)C(=O)N[C@H]1CSSSSC[C@H](NC(=O)[C@H](Cc3ccccc3)NC(=O)[C@H](C)NC(=O)[C@H](CC(N)=O)NC(=O)[C@H](Cc3ccccc3)NC(=O)[C@H](Cc3ccccc3)NC(=O)[C@H](CCCN=C(N)N)NC1=O)C(=O)N[C@@H](Cc1ccc(O)cc1)C(=O)N2 |  | 8.26 | 0.00126 µM | < 4.00 |  |  | 
C[C@@H]1NC(=O)[C@H](CC(N)=O)NC(=O)[C@H](Cc2c[nH]c3ccccc23)NC(=O)[C@H](CCCNC(=N)N)NC(=O)[C@H](Cc2ccccc2)NC(=O)[C@@H](NC(=O)[C@@H](N)Cc2ccc(O)cc2)CC(=O)NC[C@@H](C(=O)N[C@@H](Cc2ccc(O)cc2)C(N)=O)NC(=O)[C@H](Cc2ccccc2)NC1=O (H-YDFRWNAF[Dap]Y-NH2; lactam 2-9) | 5.04 | 5.39 |  | 4.71 | 4.87 | 5.41 | 
C[C@@H]1NC(=O)[C@H](CC(N)=O)NC(=O)[C@H](Cc2ccccc2)NC(=O)[C@H](Cc2ccccc2)NC(=O)[C@H](CCCNC(=N)N)NC(=O)[C@H](Cc2c[nH]cn2)NC(=O)[C@@H](NC(=O)[C@@H](N)Cc2ccc(O)cc2)CC(=O)NC[C@@H](C(=O)N[C@@H](Cc2ccc(O)cc2)C(N)=O)NC(=O)[C@H](Cc2ccccc2)NC1=O (H-YDHRFFNAF[Dap]Y-NH2; lactam 2-10) |  |  |  | 4.88 | < 4.00 | < 4.00 | 
C[C@@H]1NC(=O)[C@H](CC(N)=O)NC(=O)[C@H](Cc2ccccc2)NC(=O)[C@H](CCCNC(=N)N)NC(=O)[C@H](Cc2c[nH]c3ccccc23)NC(=O)[C@@H](NC(=O)[C@@H](N)Cc2ccc(O)cc2)CC(=O)NC[C@@H](C(=O)N[C@@H](Cc2ccc(O)cc2)C(N)=O)NC(=O)[C@H](Cc2ccccc2)NC1=O (H-YDWRFNAF[Dap]Y-NH2; lactam 2-9) | 4.99 | 5.14 |  |  |  |  | 
C[C@@H]1NC(=O)[C@H](CC(N)=O)NC(=O)[C@@H](Cc2ccccc2)NC(=O)[C@H](CCCNC(=N)N)NC(=O)[C@H](Cc2c[nH]c3ccccc23)NC(=O)[C@@H](NC(=O)[C@@H](N)Cc2ccc(O)cc2)CC(=O)NC[C@@H](C(=O)N[C@@H](Cc2ccc(O)cc2)C(N)=O)NC(=O)[C@H](Cc2ccccc2)NC1=O (H-YDWR[dF]NAF[Dap]Y-NH2; lactam 2-9) |  | < 5.00 |  | 5.21 | 4.80 | 5.65 | 
C[C@@H]1NC(=O)[C@H](CC(N)=O)NC(=O)[C@H](Cc2c[nH]c3ccccc23)NC(=O)[C@H](CCCNC(=N)N)NC(=O)[C@@H](Cc2ccccc2)NC(=O)[C@@H](NC(=O)[C@@H](N)Cc2ccc(O)cc2)CC(=O)NC[C@@H](C(=O)N[C@@H](Cc2ccc(O)cc2)C(N)=O)NC(=O)[C@H](Cc2ccccc2)NC1=O (H-YD[dF]RWNAF[Dap]Y-NH2; lactam 2-9) | 5.17 | 5.51 |  |  |  |  | 
CNC(=O)C[C@@H]1NC(=O)[C@H](C)NC(=O)[C@H](C)NC(=O)[C@H](C)NC(=O)[C@@H](NC(=O)[C@H](Cc2ccc(O)cc2)NN)CC(=O)NC[C@@H](C(=O)N[C@@H](Cc2ccc(O)cc2)C(N)=O)NC(=O)C(=O)[C@H](Cc2ccccc2)NC(=O)[C@H](C)NC1=O (X3-DAAAD(NHMe)A[X4][Dap]Y-NH2; lactam 1-8) |  |  |  |  |  |  | < 4.00
